Results taken from ChEMBL document CHEMBL1156171, “N-aryltriazole ribonucleosides with potent antiproliferative activity against drug-resistant pancreatic cancer” (2010).
The source made the active and inactive calls. The rule behind the calls is not given here.

Legend:
Capan-2 = experiment: Antiproliferative activity against human Capan2 cells assessed as cell viability at 50 uM after 48 hrs by MTT assay; format: functional; settings: Capan-2, 48 h, read-out: Activity
In short: (§1)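 Cells exposed to 50 µM compound (fresh medium) for 48 h at 37 °C, 5% CO2; untreated control. Viable cells counted by MTT colorimetric assay. Documented for MiaPaCa-2: DMEM + 10% FBS, 15,000 cells/well, overnight attachment before treatment.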

MIA PaCa-2 [1] = experiment: Antiproliferative activity against human MIAPaCa2 cells assessed as cell viability at 50 uM after 48 hrs by MTT assay; format: functional; settings: MIA PaCa-2, 48 h, read-out: Activity; in short: as §1
PC-3 = experiment: Antiproliferative activity against human PC3 cells assessed as cell viability at 50 uM after 48 hrs by MTT assay; format: functional; settings: PC-3, 48 h, read-out: Activity; in short: as §1
MIA PaCa-2 [2] = experiment: Induction of apoptosis in human MIAPaCa2 cells assessed as increase in sub-G1/G0 cell fraction at 50 uM after 48 hrs using propidium iodide staining by FACS analysis; format: functional, cell-based
In short: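 MiaPaCa-2 cells plated at 10^6 per dish, grown overnight, then given fresh medium with 50 µM compound for 48 h; untreated negative control. Cells trypsinized, PBS-washed, fixed overnight in cold 70% ethanol at 4 °C, RNase-treated, propidium iodide stained, and sub-G1/G0 fraction read by flow cytometry. Triplicate samples.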

MIA PaCa-2 [3] = experiment: Antiproliferative activity against human MIAPaCa2 cells assessed as cell viability after 48 hrs by MTT assay; format: functional, cell-based
In short: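 MiaPaCa-2 cells in DMEM + 10% FBS, plated at 15,000 cells/well and attached overnight. Medium then replaced with fresh medium holding compound over a dose range; 37 °C, 5% CO2, 48 h. Viable cells determined by MTT colorimetric assay relative to untreated control.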

MIA PaCa-2 [4] = experiment: Induction of apoptosis in human MIAPaCa2 cells assessed as increase in caspase 3/7 activation at 50 uM after 24 hrs by luminescence assay; format: functional, cell-based
In short: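 MiaPaCa-2 cells plated at 15,000 cells/well and treated 24 h later with 50 µM compound for 24 h. Caspase-Glo 3/7 reagent added; DEVD-containing luminogenic substrate cleavage read as luminescence after 1 h at room temperature. Untreated cells as control.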

Row | Compound | viability at 50 µM (Capan-2) [%] | viability at 50 µM (MIA PaCa-2 [1]) [%] | viability at 50 µM (PC-3) [%] | Activity (MIA PaCa-2 [2]) | Activity (MIA PaCa-2 [3]) | Activity (MIA PaCa-2 [4])
1 | NC(=O)c1nc(Nc2ccc(F)cc2)nn1[C@@H]1O[C@H](CO)[C@@H](O)[C@H]1O | 62.9 | 68.1 | 67 |  |  | 
2 | Cc1cccc(Nc2nc(C(N)=O)n([C@@H]3O[C@H](CO)[C@@H](O)[C@H]3O)n2)c1 | 76.3 | 100 | 96.2 |  |  | 
3 | CCCc1ccc(Nc2nc(C(=O)OC)n([C@@H]3O[C@H](COC(C)=O)[C@@H](OC(C)=O)[C@H]3OC(C)=O)n2)cc1 | 95.9 | 103 | 90.2 |  |  | 
4 | COC(=O)c1nc(Nc2cccc(Cl)c2)nn1[C@@H]1O[C@H](COC(C)=O)[C@@H](OC(C)=O)[C@H]1OC(C)=O | 65.8 | 72.4 | 69.8 |  |  | 
5 | COC(=O)c1nc(Nc2ccccc2)nn1[C@@H]1O[C@H](COC(C)=O)[C@@H](OC(C)=O)[C@H]1OC(C)=O | 96.2 | 138 | 91 |  |  | 
6 | COC(=O)c1nc(Nc2ccc(F)cc2)nn1[C@@H]1O[C@H](COC(C)=O)[C@@H](OC(C)=O)[C@H]1OC(C)=O | 79.8 | 80.2 | 84.7 |  |  | 
7 | COC(=O)c1nc(Nc2ccc(C(F)(F)F)cc2)nn1[C@@H]1O[C@H](COC(C)=O)[C@@H](OC(C)=O)[C@H]1OC(C)=O | 64.4 | 98.6 | 88.4 |  |  | 
8 | COc1ccc(Nc2nc(C(N)=O)n([C@@H]3O[C@H](CO)[C@@H](O)[C@H]3O)n2)cc1 | 126 | 126 | 102 |  |  | 
9 | COC(=O)c1nc(Nc2ccc(Cl)cc2)nn1[C@@H]1O[C@H](COC(C)=O)[C@@H](OC(C)=O)[C@H]1OC(C)=O | 59.6 | 43.8 | 60.2 | Active | Dose-dependent effect | Active
10 | COC(=O)c1nc(Nc2cccc(C)c2)nn1[C@@H]1O[C@H](COC(C)=O)[C@@H](OC(C)=O)[C@H]1OC(C)=O | 84.9 | 99.9 | 94.2 |  |  | 
11 | CCc1ccc(Nc2nc(C(=O)OC)n([C@@H]3O[C@H](COC(C)=O)[C@@H](OC(C)=O)[C@H]3OC(C)=O)n2)cc1 | 90 | 99 | 96.1 |  |  | 
12 | Nc1ccn([C@@H]2O[C@H](CO)[C@@H](O)C2(F)F)c(=O)n1 [GEMCITABINE] | 32.7 | 70.4 |  |  |  | 
13 | CCc1ccc(Nc2nc(C(N)=O)n([C@@H]3O[C@H](CO)[C@@H](O)[C@H]3O)n2)cc1 | 66 | 99.8 | 91.4 |  |  | 
14 | CCCc1ccc(Nc2nc(C(N)=O)n([C@@H]3O[C@H](CO)[C@@H](O)[C@H]3O)n2)cc1 | 71.5 | 103 | 90.3 |  |  | 
15 | NC(=O)c1nc(Nc2cccc(Cl)c2)nn1[C@@H]1O[C@H](CO)[C@@H](O)[C@H]1O | 66.2 | 88.7 | 77.4 |  |  | 
16 | COC(=O)c1nc(Nc2ccc(SC)cc2)nn1[C@@H]1O[C@H](COC(C)=O)[C@@H](OC(C)=O)[C@H]1OC(C)=O | 88.1 | 85.4 | 106 |  |  | 
17 | Cc1ccc(Nc2nc(C(N)=O)n([C@@H]3O[C@H](CO)[C@@H](O)[C@H]3O)n2)cc1 | 63.9 | 85.6 | 108 |  |  | 
18 | CC(=O)O[C@H]1C(=O)[C@@]2(C)[C@H]([C@H](OC(=O)c3ccccc3)[C@]3(O)C[C@H](OC(=O)[C@H](O)[C@@H](NC(=O)c4ccccc4)c4ccccc4)C(C)=C1C3(C)C)[C@]1(OC(C)=O)CO[C@@H]1C[C@@H]2O [PACLITAXEL] |  |  | 41.3 |  |  | 
19 | COC(=O)c1nc(Nc2ccc(C)cc2)nn1[C@@H]1O[C@H](COC(C)=O)[C@@H](OC(C)=O)[C@H]1OC(C)=O | 47.1 | 58.6 | 68.6 | Active | Dose-dependent effect | Active
20 | NC(=O)c1nc(Nc2ccc(Cl)cc2)nn1[C@@H]1O[C@H](CO)[C@@H](O)[C@H]1O | 72.8 | 95.9 | 70.2 |  |  | 
21 | COC(=O)c1nc(Nc2ccc(OC)cc2)nn1[C@@H]1O[C@H](COC(C)=O)[C@@H](OC(C)=O)[C@H]1OC(C)=O | 72 | 96.4 | 85.6 |  |  | 
22 | NC(=O)c1nc(Nc2ccc(C(F)(F)F)cc2)nn1[C@@H]1O[C@H](CO)[C@@H](O)[C@H]1O | 122 | 100 | 89.4 |  |  | 
23 | NC(=O)c1nc(Nc2ccccc2)nn1[C@@H]1O[C@H](CO)[C@@H](O)[C@H]1O | 46.6 | 68 | 73.9 |  |  | 
24 | CSc1ccc(Nc2nc(C(N)=O)n([C@@H]3O[C@H](CO)[C@@H](O)[C@H]3O)n2)cc1 | 71.1 | 98.6 | 92.1 |  |  | 
